# Published values gathered from unrelated publications.
# Protocols differ between the studies behind these lines.
# Target: Dual specificity mitogen-activated protein kinase kinase 6 (MAP2K6, Homo sapiens, UniProt P52564)
# Residues used in one study (P52564 1-334): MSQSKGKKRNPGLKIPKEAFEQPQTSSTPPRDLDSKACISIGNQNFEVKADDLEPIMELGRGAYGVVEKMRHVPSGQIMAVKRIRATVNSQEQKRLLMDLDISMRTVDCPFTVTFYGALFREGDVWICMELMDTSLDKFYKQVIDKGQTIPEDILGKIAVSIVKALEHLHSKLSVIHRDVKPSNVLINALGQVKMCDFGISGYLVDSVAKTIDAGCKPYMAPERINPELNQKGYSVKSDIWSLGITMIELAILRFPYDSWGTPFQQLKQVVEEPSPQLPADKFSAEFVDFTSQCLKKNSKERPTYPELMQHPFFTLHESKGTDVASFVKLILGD
SMILES,observed,mode,technique,concentration,measurement,value
CN(C)c1ncnc(-c2ccc3nc(Nc4cc(CN5CCN(C(=O)CC(F)(F)F)CC5)ccn4)[nH]c3c2)c1Cl,cell-free assay,,competition with immobilised ligand,1 µM,remaining binding,92%
CN(C)C1CCN(CC#Cc2nn(C3CCCC3)c3nc(NCc4ccccc4)ncc23)C1 (centres unmarked),enzyme activity,inhibitor,FRET,0.1 µM,inhibition,0%
COc1cc(/C=C/C(=O)CC(=O)/C=C/c2ccc(O)c(OC)c2)ccc1O,enzyme activity,inhibitor,,1 µM,activity vs control,102%
Cn1c2c(c3ccc(Cl)c(Cl)c31)C(C#N)C1(CCNCC1)NC2=O (racemic),thermal stability,,DSF,10 µM,ΔTm,0.3 °C
C[S+]([O-])c1ccc(-c2nc(-c3ccncc3)c(-c3ccc(F)cc3)[nH]2)cc1 (centres unmarked),cell-free assay,,,0.5 µM,remaining signal,102%
Cc1cc(NC(=O)c2cccc3cc(-c4cccc5[nH]nc(N)c45)ccc23)ccc1F,enzyme activity,inhibitor,,0.1 µM,activity vs control,89%
Cn1c2c(c3ccc(Cl)c(Cl)c31)C(C#N)C1(CCCC1)NC2=O (centres unmarked),thermal stability,,DSF,10 µM,ΔTm,0 °C
O=C(Nc1cnc(Oc2ccc(F)cc2)nc1)N1CCc2ncccc2[C@@H]1c1ccc(F)cc1,cell-free assay,,competition with immobilised ligand,1 µM,remaining binding,77%
Nc1nc(Nc2ccc(S(N)(=O)=O)cc2)nn1C(=O)c1c(F)cccc1F,cell-free assay,,,0.5 µM,remaining signal,90.5%
O=C(Nc1cnn(-c2csc(C(=O)NC3COC3)c2)c1)Nc1ccccc1Cl,enzyme activity,inhibitor,,5 µM,remaining activity,96.4%
CC(C)(O)c1cncc(-c2nc3ccc(F)cc3n2C2CC2)c1,cell-free assay,,competition with immobilised ligand,1 µM,remaining binding,100%
Cn1c2c(c3ccc(Cl)c(Cl)c31)C(C#N)C1(CCOCC1)NC2=O (centres unmarked),thermal stability,,DSF,10 µM,ΔTm,0 °C
C[C@H](c1ccc(F)cc1)N(Cc1cccc(C(=O)O)c1)C(=O)c1cnc2ccccc2c1,cell-free assay,,competition with immobilised ligand,1 µM,remaining binding,100%
COc1cc(Nc2cnc(C#N)c(O[C@H](C)CN(C)C)n2)ncc1-c1cnn(C)c1,enzyme activity,inhibitor,radiometric,1 µM,remaining activity,71%
CCCCN(CCCC)C(=O)CN1C[C@@H](c2cc(OC)c3c(c2)OCO3)[C@H](C(=O)O)[C@H]1CC(C)(C)CCC,cell-free assay,,competition with immobilised ligand,1 µM,remaining binding,90.8%
CNC(=O)c1cc(Oc2ccc(NC(=O)Nc3ccc(Cl)c(C(F)(F)F)c3)cc2)ccn1,enzyme activity,inhibitor,,0.3 µM,inhibition,-1%
CCCS(=O)(=O)Nc1ccc(F)c(C(=O)c2c[nH]c3ncc(-c4ccc(Cl)cc4)cc23)c1F,enzyme activity,inhibitor,,1 µM,inhibition,< 10%
Oc1cccc(-c2nc(N3CCOCC3)c3oc4ncccc4c3n2)c1,enzyme activity,inhibitor,,10 µM,remaining activity,107%
CN1CC(Oc2cnc(C#N)cc2-c2ccn3nc(NC(=O)C4CC4)cc3c2)C1,enzyme activity,inhibitor,,1 µM,inhibition,21%
CCN(CC)CCNC(=O)c1c(C)[nH]c(/C=C2\C(=O)Nc3ccc(F)cc32)c1C,cell-free assay,,,0.5 µM,remaining signal,75.9%
Cc1ccc(NC(=O)c2ccc(C)c(C(F)(F)F)c2)cc1C#Cc1nn(C2CCC(O)CC2)c2ncnc(N)c12 (centres unmarked),cell-free assay,,,10 µM,remaining signal,43%
Nc1ncnc2occ(-c3ccc(NC(=O)Nc4cc(C(F)(F)F)ccc4F)cc3)c12,cell-free assay,inhibitor,,20 µM,remaining signal,58%
CNCc1ccc(-c2cc(-c3nc(-c4ccc(S(=O)(=O)C(C)C)cc4)cnc3N)on2)cc1,enzyme activity,inhibitor,,0.4 µM,inhibition,15%
